Measurements gathered from unrelated publications.
Lines come from different studies, so protocols differ. Values after ≈ are worked out from the molar mass of the structure shown.
Organism: Enterococcus faecalis

The IC50 of `CC(C)CCCCCCCCCCCCCCc1cc(O)cc(O)c1` is reported as 16.9 µM (microbial growth; ATCC29212).
The MIC of `CCCCCCCCCCCCCCCC(=O)CP(=O)(O)O` is reported as 12.5 µg/mL (≈ 37.4 µM) (microbial growth; ATCC33186).
For `CCCCCCCCCCCCCCCc1cc(O)cc(O)c1`, the IC50 was over 200 µM (microbial growth; ATCC29212).
With `C=C(NC(=O)C(=C)NC(=O)c1csc(C2=N[C@@H]3c4csc(n4)[C@H]4NC(=O)c5csc(n5)[C@H]([C@](C)(O)[C@@H](C)O)NC(=O)[C@H]5CSC(=N5)/C(=C/C)NC(=O)[C@H]([C@@H](C)O)NC(=O)c5csc(n5)[C@]3(CC2)NC(=O)[C@H](C)NC(=O)C(=C)NC(=O)[C@H](C)NC(=O)[C@H]([C@@H](C)CC)N[C@@H]2C=Cc3c([C@H](C)O)cc(nc3[C@H]2O)C(=O)O[C@@H]4C)n1)C(N)=O` the MIC was 0.12 µg/mL (≈ 0.0721 µM) (microbial growth; VRE).
`O=C(CCCCc1ccccc1)CP(=O)(O)O` has an MIC of over 200 µg/mL (microbial growth; ATCC33186).
`CCCCCCCCCCCCCCCC(=O)NS(=O)(=O)OC1CCCCC1` has an MIC of 12.5 µg/mL (≈ 29.9 µM) (microbial growth, broth dilution; ATCC33186).
With `CN[C@H](CC(C)C)C(=O)N[C@H]1C(=O)N[C@@H](CC(N)=O)C(=O)N[C@H]2C(=O)N[C@H]3C(=O)N[C@H](C(=O)N[C@H](C(=O)O)c4cc(O)cc(O)c4-c4cc3ccc4O)[C@H](O)c3ccc(c(Cl)c3)Oc3cc2cc(c3O[C@@H]2O[C@H](CO)[C@@H](O)[C@H](O)[C@H]2O[C@H]2C[C@](C)(N)[C@H](O)[C@H](C)O2)Oc2ccc(cc2Cl)[C@H]1O` the MBC was 32 µg/mL (≈ 22.1 µM) (microbial killing; drug-resistant strain, clinical isolate).
With `ONCc1cc(F)cc(F)c1` the MIC50 was under 80 µg/mL (microbial growth; ATCC19433; 8 h).
`CC(C)CCCCCCCCCCCCCCCc1cc(O)cc(O)c1` has an IC50 of 15.3 µM (microbial growth; ATCC29212).
`CCCCCCCCCCCCCCCC(=O)NS(=O)(=O)Oc1ccc(OC)cc1` gave an MIC of over 200 µg/mL (microbial growth; ATCC33186).
`CC1(C)S[C@@H]2[C@H](NC(=O)[C@H](N)c3ccccc3)C(=O)N2[C@H]1C(=O)O` has an inhibition zone of 28 mm (microbial growth, well diffusion; ATCC51299; 60000 µg/mL).
The MBC of `CC(C)(O/N=C(\C(=O)N[C@@H]1C(=O)N2C(C(=O)[O-])=C(C[n+]3ccccc3)CS[C@H]12)c1csc(N)n1)C(=O)O` is reported as over 128 µg/mL (microbial killing; drug-resistant strain, clinical isolate).
`CCCCCCCCCCCC(=O)NP(=O)(O)O` has an MIC of 200 µg/mL (≈ 716 µM) (microbial growth; ATCC33186).
With `CCCCCCCCCCCCCCCC(=O)NS(=O)(=O)Oc1ccc(Cl)c(Cl)c1` the MIC was 0.8 µg/mL (≈ 1.66 µM) (microbial growth, broth dilution; ATCC33186).
